Experiments:
Rattus norvegicus [1] = experiment: Area under curve in male SD rats was observed after intravenous administration in rat; type: ADME, organism-based; conditions: in vivo
Summary of the method: (§1)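 Male SD rats (233-264 g), 3 per group, given a 1 μmol/kg intravenous bolus into a tail vein in DMA:PEG400:citrate buffer (40:40:20), formulated at 2 μmol/mL. No anaesthesia. Tail-vein blood was sampled at 2, 10, 30, 60, 120, 240 and 360 min. Plasma was ethanol-precipitated and analysed by LC-MS/MS against spiked-plasma standard curves. Values are mean ± SD.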

Rattus norvegicus [2] = experiment: Mean peak plasma concentration was observed after intravenous administration in rat; type: ADME, organism-based; set-up: route intravenous; conditions: in vivo; summary of the method: as §1
[3] = Plasma clearance was observed after intravenous administration in rat; type: ADME, organism-based; summary of the method: as §1
[4] = Oral bioavailability; type: ADME, organism-based; conditions: rat, in vivo
Dihydrofolate reductase [5] = biological target: T1, Dihydrofolate reductase (Homo sapiens, UniProt P00374); experiment: Ability to inhibit recombinant human dihydrofolate reductase.
T1 sequence (P00374 whole entry): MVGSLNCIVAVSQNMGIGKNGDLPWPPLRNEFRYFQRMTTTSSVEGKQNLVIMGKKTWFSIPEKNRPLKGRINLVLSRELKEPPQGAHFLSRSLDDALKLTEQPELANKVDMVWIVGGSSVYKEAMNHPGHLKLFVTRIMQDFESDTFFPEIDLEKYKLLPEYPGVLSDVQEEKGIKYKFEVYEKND

Rattus norvegicus [6] = experiment: Area under curve in male SD rats was observed after oral administration in rat; type: ADME, organism-based; conditions: in vivo
Rattus norvegicus [7] = experiment: Mean peak plasma concentration was observed after oral administration in rat; type: ADME, organism-based; set-up: route oral; conditions: in vivo
[8] = Volume of distribution at steady state was observed after intravenous administration in rat; type: ADME, organism-based; conditions: in vivo, read-out: Vss; summary of the method: as §1
[9] = Plasma half life was observed after intravenous administration in rat; type: ADME, organism-based; summary of the method: as §1
[10] = Time required to reach maximum concentration (Cmax) after oral administration in rat; type: ADME, organism-based; conditions: in vivo
Dihydrofolate reductase [11] = biological target: T2, Dihydrofolate reductase (Rattus norvegicus, UniProt Q920D2); experiment: Ability to inhibit recombinant rat liver dihydrofolate reductase.
T2 sequence (Q920D2 whole entry): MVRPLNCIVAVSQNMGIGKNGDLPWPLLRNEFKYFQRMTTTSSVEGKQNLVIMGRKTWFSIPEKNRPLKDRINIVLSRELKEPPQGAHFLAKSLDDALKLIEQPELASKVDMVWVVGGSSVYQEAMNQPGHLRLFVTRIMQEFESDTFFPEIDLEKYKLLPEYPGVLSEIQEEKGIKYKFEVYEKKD

[12] = volume of distribution at steady state was observed after intravenous administration in rat; type: ADME, organism-based; conditions: in vivo, read-out: Vss; summary of the method: as §1
[13] = plasma half life was observed after intravenous administration in rat; type: ADME, organism-based
Summary of the method: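 Male SD rats (233-264 g), three per route; 1 μmol/kg given as a tail-vein bolus in DMA:PEG400:citrate buffer (40:40:20) vehicle at 2 μmol/mL, no anaesthesia. Tail-vein blood sampled at 2, 10, 30, 60, 120, 240 and 360 min; plasma ethanol-precipitated and analysed by LC-MS/MS against spiked-plasma standard curves. Values are means ± SD, n = 3.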

Rattus norvegicus [14] = experiment: mean peak plasma concentration was observed after intravenous administration in rat; type: ADME, organism-based; set-up: route intravenous; conditions: in vivo; summary of the method: as §1
[15] = time required to reach maximum concentration (Cmax) after oral administration in rat; type: ADME, organism-based; conditions: in vivo
Rattus norvegicus [16] = experiment: mean peak plasma concentration was observed after oral administration in rat; type: ADME, organism-based; set-up: route oral; conditions: in vivo
[17] = plasma clearance was observed after intravenous administration in rat; type: ADME, organism-based; summary of the method: as §1

SMILES	AUC inf (Rattus norvegicus [1]) [µM·h]	Cmax (Rattus norvegicus [2]) [µM]	clearance [3] [mL/min/kg]	bioavailability [4] [%]	IC50 (Dihydrofolate reductase [5]) [nM]	AUC (Rattus norvegicus [6]) [µM·h]	Cmax (Rattus norvegicus [7]) [µM]	Vd [8] [L/kg]	half-life [9] [min]	Tmax [10] [min]	IC50 (Dihydrofolate reductase [11]) [nM]	Vd [12] [L/kg]	half-life [13] [min]	Cmax (Rattus norvegicus [14]) [µM]	Tmax [15] [min]	Cmax (Rattus norvegicus [16]) [µM]	clearance [17] [mL/min/kg]
Nc1nc(N)c2cc(COC(=O)c3ccc(C(=O)N[C@@H](CCC(=O)O)C(=O)O)cc3)ccc2n1	1.23	9.17	15	3.4	125	0.384	0.144	0.42	60	40.2	19.3						
Nc1nc(N)c2nc(COC(=O)c3ccc(C(=O)N[C@@H](CCC(=O)O)C(=O)O)cc3)cnc2n1											120						
CN(Cc1cnc2nc(N)nc(N)c2n1)c1ccc(C(=O)N[C@@H](CCC(=O)O)C(=O)O)cc1 [METHOTREXATE]	1.56			5.8		0.838						0.36	54	8.26	40.2	0.266	11
